Results taken from ChEMBL document CHEMBL4041512, “Rational design of nitrofuran derivatives: Synthesis and valuation as inhibitors of Trypanosoma cruzi trypanothione reductase” (Eur J Med Chem, 2017).
Active and inactive are the calls of the source. The calls are words filed in the database; no cut-off is given here.

Key:
[1] = tested on: Trypanosoma cruzi; assay: Anti-parasitic activity against Trypanosoma cruzi Dm28c epimastigotes in logarithmic phase measured after 24 to 48 hrs by resazurin assay; format: functional
Outline: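 Log-phase Dm28c epimastigotes at 1x10⁶ cells/ml in PBS plus 2% (w/v) glucose. Derivatives added at 0.1-100 µM final. Incubation 24-48 h, then viability read by resazurin. DMSO-only wells serve as negative control. Resazurin is also run with compound but no parasites. IC50 is the mean of at least three independent experiments, reproducible within ±10%.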

[2] = target: Trypanothione reductase (Trypanosoma cruzi, UniProt P28593); assay: Uncompetitive inhibition of Trypanosoma cruzi trypanothione reductase using […] as substrate at pH 7.5 in presence of NADPH by photometric method
Outline: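 Reactions started with NADPH; compound-free reactions serve as control. Initial rates were plotted against TS₂ concentration and Ki was taken as the mean of at least three independent data sets, within ±10%.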

[3] = tested on: HeLa; assay: Cytotoxicity against human HeLa cells measured after 24 hrs by crystal violet staining based assay; format: cell-based
Outline: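 HeLa cells seeded at 2.5 x 10⁴ cells/well in DMEM with 2% FBS, 24 h at 37°C, 5% CO₂. Medium replaced with compound, eight serial dilutions in duplicate, 24 h at 37°C. Cells fixed and stained with 0.75% crystal violet in 40% methanol for 10 min. Dye dissolved in 20% acetic acid and read at 540 nm, triplicate means. Untreated cells are the negative control.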

[4] = Selectivity index, ratio of EC50 for cytotoxicity against human HeLa cells to IC50 for anti-parasitic activity against Trypanosoma cruzi Dm28c epimastigotes; format: toxicity, cell-based; conditions: read-out: Selectivity Index
Outline: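 HeLa crystal violet EC50 (24 h) divided by epimastigote IC50 (resazurin, 48 h growth).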

[5] = tested on: Trypanosoma cruzi; assay: Anti-parasitic activity against Trypanosoma cruzi Dm28c epimastigotes in logarithmic phase assessed as morphological changes at 30 uM measured after 48 hrs by resazurin assay; format: functional
[6] = target: Trypanothione reductase (Trypanosoma cruzi) (UniProt P28593); assay: Inhibition of Trypanosoma cruzi trypanothione reductase at 100 uM using […] as substrate at pH 7.5 in presence of NADPH by photometric method; conditions: TDE = time-dependent effect
[7] = tested on: Trypanosoma cruzi; assay: Potency index, ratio of nifurtimox IC50 to test compound IC50 for Trypanosoma cruzi Dm28c epimastigotes in logarithmic phase; format: functional

Sequence of Trypanothione reductase (P28593 whole entry): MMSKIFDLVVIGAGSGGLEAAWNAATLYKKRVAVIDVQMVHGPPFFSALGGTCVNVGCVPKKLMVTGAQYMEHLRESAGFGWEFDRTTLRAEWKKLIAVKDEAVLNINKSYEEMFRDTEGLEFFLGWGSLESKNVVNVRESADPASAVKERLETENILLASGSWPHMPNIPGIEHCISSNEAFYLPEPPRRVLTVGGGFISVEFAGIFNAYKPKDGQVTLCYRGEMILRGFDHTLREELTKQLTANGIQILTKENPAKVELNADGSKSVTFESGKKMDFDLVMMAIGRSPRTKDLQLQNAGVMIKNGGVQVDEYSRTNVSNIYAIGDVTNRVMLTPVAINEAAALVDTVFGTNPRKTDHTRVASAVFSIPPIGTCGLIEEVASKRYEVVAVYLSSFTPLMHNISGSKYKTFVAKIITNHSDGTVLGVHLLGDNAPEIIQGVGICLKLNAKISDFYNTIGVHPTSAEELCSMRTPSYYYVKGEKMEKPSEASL
Sequence of Trypanothione reductase (Trypanosoma cruzi) (P28593 whole entry, looked up): as the sequence (P28593 whole entry) above

Row | IC50 [1] | Ki [2] | inhibition [6] | SMILES | EC50 [3] | selectivity ratio [4] | Activity [5] | Ratio IC50 [7]
1 | 19.6 µM | 183 µM | – | CCCN(CCC)C(=O)c1ccc([N+](=O)[O-])o1 | – | – | – | –
2 | 35 µM | 313 µM | – | CC(C)(C)NC(=O)c1ccc([N+](=O)[O-])o1 | – | – | – | –
3 | 25 µM | 128 µM | – | CCN(CC)CCCNC(=O)c1ccc([N+](=O)[O-])o1 | 100 µM | 4 | – | –
4 | 103 µM | 282 µM | – | O=C(c1ccc([N+](=O)[O-])o1)N1CCCCC1 | – | – | – | –
5 | 17 µM | 336 µM | – | CCCNC(=O)c1ccc([N+](=O)[O-])o1 | 150 µM | 8.8 | – | –
6 | – | – | Tde | O=C(O)c1ccc([N+](=O)[O-])o1 | – | – | inactive | –
7 | 15 µM | 61 µM | Tde | O=C(NCc1ccccc1)c1ccc([N+](=O)[O-])o1 | 123 µM | 8.2 | – | –
8 | 36 µM | 136 µM | – | CN(C)CCNC(=O)c1ccc([N+](=O)[O-])o1 | – | – | – | –
9 | 18 µM | 414 µM | – | CC(C)NC(=O)c1ccc([N+](=O)[O-])o1 | 211 µM | 11.7 | – | –
10 | 23 µM | 1180 µM | – | CCC(C)NC(=O)c1ccc([N+](=O)[O-])o1 (configuration not stated) | 165 µM | 7.2 | – | –
11 | 1.1 µM | 68 µM | Tde | O=C(c1ccc([N+](=O)[O-])o1)N(Cc1ccccc1)Cc1ccccc1 | 78 µM | 70.1 | – | 4
12 | 26 µM | 315 µM | – | CCCCNC(=O)c1ccc([N+](=O)[O-])o1 | 152 µM | 5.8 | – | –
13 | 19 µM | 118 µM | Tde | CN(C)CCCNC(=O)c1ccc([N+](=O)[O-])o1 | 74 µM | 3.9 | – | –
14 | 64 µM | 187 µM | – | O=C(c1ccc([N+](=O)[O-])o1)N1CCCC1 | – | – | – | –
15 | 4 µM | 245 µM | – | CC1CS(=O)(=O)CCN1/N=C/c1ccc([N+](=O)[O-])o1 (configuration not stated) [NIFURTIMOX] | 272 µM | 68 | – | –
